High-throughput results (PubChem)
Scp-1 inhibitor: inhibitors of human Scp-1 phosphatase; inhibition, % at 20 µM; AID 493091; Recombinant Scp1, phosphopeptide, malachite green phosphate absorbance; actives 0.88% (n = 340,000);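 active means inhibition above about 50% at 20 µM, limit read from the data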;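 further: plate controls were DMSO wells with enzyme for no effect and wells lacking enzyme for full effect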
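Test system: SCP-1 phosphatase catalytic domain, residues 76-261; measured by: colorimetric phosphate reagent with accelerator and stabiliser, absorbance at 630 nm; timing: enzyme reaction 45 min at room temperature, colour 5 min, stabilisation 30 min; also added: Phosphorylated 17-residue peptide substrate; compound dosing: one concentration, 20 µM, with 1.0% DMSO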
DNMT1 inh: DNMT1 (human) enzyme inhibition | P26358 | DNMT1 molecular beacon, Hinp1I cleavage, fluorescence | inhibition (reported as % activation of signal), % at 10 µM | actives 0.83% (n = 360,000) | AID 588458; in the data active means inhibition above about 50%
Rpn11 inh: inhibitors of human proteasome Rpn11; inhibition, % at 20 µM; AID 588493; human 26S proteasome, Ub4-pepOG fluorescence polarization; 20S core pre-blocked with epoxomicin; O00487; actives 0.59% (n = 360,000);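 active means inhibition at 20 µM, scaled to each plate's controls, above about 33%, limit read from the data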
Target sequence (O00487 whole entry, looked up): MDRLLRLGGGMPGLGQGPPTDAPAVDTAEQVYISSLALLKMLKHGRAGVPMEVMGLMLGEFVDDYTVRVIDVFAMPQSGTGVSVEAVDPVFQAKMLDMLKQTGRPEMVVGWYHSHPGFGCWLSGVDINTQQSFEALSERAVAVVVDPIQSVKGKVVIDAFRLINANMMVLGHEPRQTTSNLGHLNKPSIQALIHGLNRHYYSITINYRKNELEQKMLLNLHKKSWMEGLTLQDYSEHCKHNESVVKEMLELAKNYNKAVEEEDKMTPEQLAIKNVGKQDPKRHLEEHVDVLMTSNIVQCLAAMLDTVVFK
LMPTP inh: LMPTP (human) inhibition. recombinant LMPTP-A, OMFP fluorogenic substrate, fluorescence intensity. inhibition, % at 20 µM. actives 0.22% (n = 360,000). AID 651560;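 active means compounds that cut the enzyme signal by at least half of the control window in the single-dose screen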;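 further: plate controls were DMSO wells with enzyme plus substrate for no effect and substrate without enzyme for full effect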
Target sequence (P24666 whole entry, looked up): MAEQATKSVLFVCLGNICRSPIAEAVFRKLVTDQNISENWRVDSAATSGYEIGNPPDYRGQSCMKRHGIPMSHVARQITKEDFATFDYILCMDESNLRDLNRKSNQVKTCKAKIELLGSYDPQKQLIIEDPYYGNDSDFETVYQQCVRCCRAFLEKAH
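Material: LMPTP-A; amount: 0.625 nM enzyme; doses: single 20 µM dose; times: reaction 50 min, room temperature, dark; technique: fluorescence intensity of OMFP turnover product; benchmarks: no-enzyme and uninhibited controls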
STEP inh: STEP (human) phosphatase inhibition; P54829; inhibition, % at 20 µM; actives 0.25% (n = 360,000); recombinant STEP, OMFP fluorogenic substrate, fluorescence;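 active means inhibition at 20 µM, scaled per plate between control wells, above about 37%, limit read from the data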;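 further: 0% = DMSO with enzyme and substrate and 100% = substrate only without enzyme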
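System: STEP phosphatase, cell-free reaction; Buffer or medium: Bis-Tris pH 6.0 buffer with DTT, detergent; Incubation: 20 min at room temperature, dark; Measured by: fluorescence, 480/540 nm.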
DNMT1 interf DR: shows spectral interference in the DNMT1 beacon assay; shares compounds with DNMT1 inh; molecular beacon fluorescence, spectral interference counter-screen; IC50, µM; 200 tested, under 10 active; AID 602382; call rule not given here
DNMT1 confirm: DNMT1 inhibition confirmation, single concentration | AID 602385 | DNMT1 molecular beacon HinP1I cleavage, fluorescence | inhibition, % at 10 µM | shares compounds with DNMT1 inh | actives 8% (n = 2,300);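 active means average inhibition of at least 30% in the single-concentration confirmation test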
DNMT1 interf: counter-screen for DNMT1 inhibitors: spectral interference. actives 1% (n = 2,300). AID 602387. shares compounds with DNMT1 inh. DNMT1 molecular beacon spectral interference counterscreen, fluorescence 485/520. activation (fluorescence interference), % at 10 µM;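 active means activation of at least 30% at 10 µM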;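 further: DNMT1 catalytic domain with a HinP1I cleavage step and a FAM/dabcyl DNA beacon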
* marks the source's active call; other numbers are inactive results; . = no result shown. This is a sample that favours compounds with a hit; in the whole collection about 2% have one here.

SMILES	Scp-1 inhibitor	DNMT1 inh	Rpn11 inh	LMPTP inh	STEP inh	DNMT1 confirm	DNMT1 interf	others
CC1(C(=O)Nc2cccc(NS(C)(=O)=O)c2)CCN1CCc1ccccc1 (stereo unspecified)	.	-4	-4	0	0	.	.
CCc1ccccc1OCC(=O)Nc1cc(S(=O)(=O)N(CC)CC)ccc1N1CCOCC1	-6	2	5	4	0	.	.
O=C1/C(=C/c2ccco2)Cc2ccccc21	-2	59*	1	-1	0	5	1
O=C(Nc1cccc(Cl)c1)c1cc2c(=O)n3ccccc3nc2s1	-8	62*	6	24	2	7	18
C=CCc1cc(Cl)ccc1OCCN1CC(C)OC(C)C1 (stereo unspecified)	-6	5	4	-2	2	.	.
Cc1cc(=O)oc2cc(NC(=O)COc3ccccc3[N+](=O)[O-])ccc12	40	72*	-2	5	10	4	-2
CCOCCc1nnc(NC(=O)Cc2c(F)cccc2Cl)s1	3	3	2	-1	-4	.	.
CCN(c1ccccc1)S(=O)(=O)c1cc(NC(=O)CSc2n[nH]c(=O)[nH]c2=O)ccc1Cl	0	65*	1	0	0	3	8
Cc1sc2nc(SCC(=O)N(C)Cc3ccccc3)n(-c3ccccc3)c(=O)c2c1C	-11	70*	12	5	5	-1	-5
C=C(C)[C@@H]1CC[C@]2(C(=O)O)CC[C@]3(C)C(CCC4[C@@]5(C)CC[C@H](O)C(C)(C)C5CC[C@]43C)C12 (stereo partly specified)	-4	60*	-1	0	4	-1	-16
O=C(NCc1ccco1)c1sc(=S)n2c1[nH]c(=O)c1ccccc12	47	-1	-13	1	19	.	.
Cc1ccc(OCCC(=O)OCC(=O)N2CCN(S(=O)(=O)c3ccc(C)cc3)CC2)cc1	-4	-2	1	1	1	.	.
O=C(C[C@@H]1C/C=C\CCC(=O)OC[C@H](Cc2ccccc2)NC1=O)N[C@@H](CO)Cc1ccccc1	-4	3	3	4	-1	.	.
Cc1cccc2c(=O)cc(C)n(CC(N)=O)c12	-8	1	-2	-2	0	.	.
CC1(Cc2ccccc2Cl)C(=O)Nc2ccc(OC(F)(F)F)cc21 (stereo unspecified)	.	6	-2	2	-1	.	.
COc1ccc(C(=O)COC(=O)CNC(=O)c2ccccc2)cc1F	-8	-5	8	-1	2	.	.
CSc1nnc(-c2ccccc2)n1N	-8	2	5	-2	-8	.	.
Cc1ccccc1C(=O)Nc1ccnn1C1CCN(Cc2cnn(C)c2)CC1	-8	2	0	0	1	.	.
CC(=C\C(=O)O)/C(=C/c1ccc(C)o1)C(=O)O	56*	78*	-12	-2	-1	9	14
COc1ccc(OC)c(S(=O)(=O)Nc2c(NC3CCCCC3)c3ccccc3oc2=O)c1	-8	-4	1	1	2	.	.
Cc1ccc(CNC(=O)[C@H]2C[C@@H]2[C@H](NP(=O)(c2ccccc2)c2ccccc2)c2ccccc2)o1	-3	71*	5	0	0	2	0
COc1cccc(NC(=O)CSc2nnc(Cc3cccn3C)n2-c2ccc(F)cc2)c1	0	76*	-2	0	-1	3	5
CCOC(=O)C1CC(c2ccccc2)=NN1c1ccccc1 (stereo unspecified)	.	-4	-1	2	2	.	.
N#Cc1ccc(-c2ccccc2)nc1SCC(=O)c1cc2ccccc2oc1=O	-6	70*	19	2	2	1	5
CCOCCCNC(=O)C1CC(=O)N(CCc2ccccc2)C1 (stereo unspecified)	-13	2	4	-1	1	.	.
SMILES	Scp-1 inhibitor	DNMT1 inh	Rpn11 inh	LMPTP inh	STEP inh	DNMT1 confirm	DNMT1 interf	others
CNc1cccccc1=S	10	85*	-73	58*	6	0	4
COC(=O)c1cc2c(=O)c3ccccc3oc2nc1C	-12	2	0	-1	0	.	.
Cc1cc(C)n2nc(C(=O)N/N=C/c3c4ccccc4cc4ccccc34)nc2n1	-13	92*	-6	9	4	-1	1
COc1ccc2c3c([nH]c2c1)C(C)N(CCC(=O)NN)CC3 (stereo unspecified)	-6	64*	3	0	8	4	4
O=C(CSc1ccccn1)Nc1ccc2c(c1)CCC2	-7	1	-7	0	1	.	.
NC(=O)CC(NC(=O)Cc1ccc(Cl)cc1)c1ccc(N2CCC(Cc3ccccc3)CC2)c([N+](=O)[O-])c1 (stereo unspecified)	0	71*	0	1	-1	1	2
O=C(O)c1ccccc1C1=Nc2ccc(O)cc2Oc2cc(O)ccc21	0	55*	-175	-2	-8	39*	45*
Cc1noc(C)c1CSCC(=O)N(C)CC(=O)Nc1ccc(Cl)cc1	-5	-1	18	-1	-1	.	.
O=C(Nc1ccc(F)c(S(=O)(=O)N2CCOCC2)c1)C1CCCCC1	-6	0	1	-1	-3	.	.
Cc1sc(NC(=O)c2sc3nc4c(C)cccc4cc3c2N)c(C#N)c1C	-4	88*	32	3	3	9	-1
CCn1cnc2c1c(=O)n(Cc1cccc(Br)c1)c(=O)n2Cc1ccccc1	-10	68*	14	2	0	9	10
Cn1cnc(C(=O)N2CCN(C(=O)OC(C)(C)C)CC2)c1C(=O)N1CCN(C(=O)OC(C)(C)C)CC1	46	4	2	-1	-3	.	.
CC(/C=C1\SC(=S)N(CCC(=O)Nc2ccccc2O)C1=O)=C\c1ccccc1	-13	-3	.	2	-2	.	.
CCOC(=O)c1c(NC(=S)NC)sc2c1CC(C)(C)SC2	-13	-5	10	1	-3	.	.
COC(=O)c1sccc1NC(=O)c1cc(-c2cccc(C)c2)nc2ccccc12	7	50*	-4	1	-5	0	-12
O=C(Nc1cc(Cl)ccc1N1CCOCC1)c1ccncc1	6	80*	-7	-1	-1	8	9
N#CCCN(C(=O)COC(=O)COc1ccccc1Cc1ccccc1)c1ccccc1	-14	60*	-2	3	-2	2	4
Nc1c(C(=O)N/N=C/c2ccc(OCc3ccccc3)cc2)cnn1-c1ccccc1	5	51*	11	50*	13	1	4
